Sampled rows, rich in hits. Any-hit rate of the full collection: about 1.9%.
CASP6 VEID inh – inhibitors of human caspase-6; P55212; inhibition, % at 12.5 µM; 350,000 tested, 0.53% active; purified caspase-6, Z-VEID-R110 cleavage fluorescence;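 active means mean inhibition across replicates at least about 35%, with every replicate also reaching that limit, limit read from the data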;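 further: 0% = median of neutral control wells and 100% = no fluorescence left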
MBD2 DNA inh – blocks human MBD2 binding to methylated DNA; inhibition, % at 4.4 µM; TR-FRET, MBD2 binding to methylated oligonucleotide; Q9UBB5; 370,000 tested, 0.31% active; in the data active means inhibition above about 13%
UHRF1 MBD2 ctr – blocks human UHRF1 binding to methylated DNA; 370,000 tested, 0.75% active; inhibition, % at 4.4 µM; AID 687016; Q96T88; UHRF1 binding to methylated oligo, TR-FRET;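 further: UHRF1 SRA domain binding a hemimethylated CpG hairpin DNA probe; 0% = median of test compound wells and 100% = reference inhibitor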
TDP2 absorb – blocks human TDP2 phosphodiesterase activity; AID 720702; inhibition, % at 12.8 µM; 370,000 tested, 0.34% active; O95551; recombinant TDP2, T5PNP hydrolysis, p-nitrophenol absorbance 415 nm;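 active means inhibition above the mean of all tested compounds plus 3 SD, set per campaign, cut at about 25% in these data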;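 further: 0% = DMSO with enzyme and 100% = buffer with substrate but no TDP2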
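Incubation: 2 h at 37 °C; Test system: recombinant human TDP2; Quantity: enzyme 120 nM; Read-out basis: percent inhibition; Medium: 50 mM Tris-HCl pH 7.5 with Mg2+, KCl, DTT, BSA; Repeats: single replicate; Compound: 12.8 µM single point, 1% DMSO; Signal: epi absorbance; Reagent: 5 mM T5PNP chromogenic substrate; Benchmarks: no-enzyme high, DMSO-plus-enzyme low.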
NSD2 HMT inh – blocks human histone methyltransferase NSD2; NSD2 peptide methylation, AlphaScreen, 120 min; inhibition, % at 12.5 µM; 310,000 tested, 0.54% active; AID 743445; in the data active means inhibition above about 50%
Target sequence (O96028 whole entry, looked up): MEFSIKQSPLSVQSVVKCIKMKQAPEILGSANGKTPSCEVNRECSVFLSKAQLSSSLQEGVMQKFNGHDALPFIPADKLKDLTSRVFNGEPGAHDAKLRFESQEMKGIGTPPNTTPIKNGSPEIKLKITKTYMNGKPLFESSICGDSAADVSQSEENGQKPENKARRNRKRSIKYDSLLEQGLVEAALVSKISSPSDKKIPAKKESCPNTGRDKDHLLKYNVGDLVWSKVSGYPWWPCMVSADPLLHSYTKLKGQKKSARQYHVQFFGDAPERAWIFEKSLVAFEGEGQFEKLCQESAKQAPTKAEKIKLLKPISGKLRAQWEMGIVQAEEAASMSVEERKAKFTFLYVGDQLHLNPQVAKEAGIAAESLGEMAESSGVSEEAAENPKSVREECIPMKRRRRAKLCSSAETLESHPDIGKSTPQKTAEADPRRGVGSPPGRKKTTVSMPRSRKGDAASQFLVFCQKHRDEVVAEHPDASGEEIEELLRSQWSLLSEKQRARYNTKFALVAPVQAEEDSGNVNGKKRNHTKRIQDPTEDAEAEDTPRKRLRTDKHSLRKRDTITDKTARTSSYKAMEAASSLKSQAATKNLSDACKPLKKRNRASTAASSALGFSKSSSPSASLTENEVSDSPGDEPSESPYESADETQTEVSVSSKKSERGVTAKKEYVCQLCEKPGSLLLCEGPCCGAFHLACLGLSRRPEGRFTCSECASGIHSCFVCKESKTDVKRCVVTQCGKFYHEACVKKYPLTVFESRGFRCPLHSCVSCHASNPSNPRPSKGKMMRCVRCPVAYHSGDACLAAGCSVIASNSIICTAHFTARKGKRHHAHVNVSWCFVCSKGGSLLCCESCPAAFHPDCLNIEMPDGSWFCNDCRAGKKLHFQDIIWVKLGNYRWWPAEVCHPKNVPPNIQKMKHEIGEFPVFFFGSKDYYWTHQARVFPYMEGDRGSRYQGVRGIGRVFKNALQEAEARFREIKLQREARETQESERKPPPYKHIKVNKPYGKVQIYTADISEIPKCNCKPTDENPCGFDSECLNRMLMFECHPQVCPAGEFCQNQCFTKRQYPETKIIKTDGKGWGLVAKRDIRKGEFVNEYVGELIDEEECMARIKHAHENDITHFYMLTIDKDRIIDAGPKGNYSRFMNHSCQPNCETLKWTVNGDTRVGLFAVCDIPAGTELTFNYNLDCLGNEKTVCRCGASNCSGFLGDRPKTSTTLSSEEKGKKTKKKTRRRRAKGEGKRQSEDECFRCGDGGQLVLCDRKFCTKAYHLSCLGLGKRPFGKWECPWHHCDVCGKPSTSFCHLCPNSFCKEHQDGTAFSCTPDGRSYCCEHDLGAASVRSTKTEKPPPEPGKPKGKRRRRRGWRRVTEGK
LEDGF integ inh – blocks HIV-1 LEDGF/p75-dependent DNA integration | TR-FRET IN-LEDGF/p75 DNA integration, Eu/Cy5 | inhibition, % at 3.7 µM | 370,000 tested, 0.64% active;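 active means inhibition above the screen-wide mean plus 3 SD, cut at about 13% in these data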;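 further: signal is the Cy5 over europium emission ratio at 671 and 618 nm; 0% = plate median of compound wells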
UHRF1 DNA bind – inhibits human UHRF1 binding to methylated oligonucleotide, MBD2 counter-screen; shares compounds with MBD2 DNA inh; TR-FRET; inhibition, % at 4.4 µM; 1,000 tested, 25% active;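 further: UHRF1 SRA domain binding a labeled hemimethylated CpG hairpin DNA; 0% = vehicle only and 100% = reference inhibitor with vehicle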
MBD2 DBD conf – confirmation of human MBD2-DBD methylated oligonucleotide binding inhibitors | inhibition, % at 4.4 µM | TR-FRET MBD2-DBD binding to methylated oligonucleotide | AID 720531 | 1,000 tested, 26% active | shares compounds with MBD2 DNA inh; in the data active means inhibition above about 14%
* hit, by the source's call; nt = no result shown. Unless noted, no stated cut-off is given here; in the data, active means inhibition above about 21%; inactive means the rest.

SMILES | CASP6 VEID inh | MBD2 DNA inh | UHRF1 MBD2 ctr | TDP2 absorb | NSD2 HMT inh | LEDGF integ inh | UHRF1 DNA bind | MBD2 DBD conf
O=C(O)CCc1ccc(-c2ccc(Br)cc2)n1Cc1ccco1 | nt | 5 | 1 | 1 | 3 | 1 | nt | nt
CC(=O)N(C)C[C@@H]1Oc2cc(C#CCC(C)C)ccc2S(=O)(=O)N([C@H](C)CO)C[C@@H]1C | -4 | nt | nt | nt | nt | nt | nt | nt
COc1ccc(-c2cn(CC[C@@H]3CC[C@H](NC(=O)Cc4ccccn4)[C@H](CO)O3)nn2)cc1 | 1 | nt | nt | nt | nt | nt | nt | nt
FC(F)Oc1ccc(NC(=S)NCc2ccccc2)cc1 | 1 | -4 | -4 | -1 | 0 | -1 | nt | nt
C/C(=N\NC(=O)C1CCCN(S(=O)(=O)c2ccccc2)C1)c1ccccn1 (configuration not stated) | nt | 16* | -2 | -5 | 4 | -2 | 6 | 7
O=C(NCCCN1CCCC1=O)Nc1ccc(Cl)cc1 | nt | 14* | 1 | -4 | 1 | 2 | 5 | 3
O=C(C[C@@H]1C=C[C@H](NC(=O)Nc2ccccc2F)[C@@H](CO)O1)NCc1ccc(F)cc1 | -3 | nt | nt | nt | nt | nt | nt | nt
CC1CCCCN1C(=O)CNCc1ccc(F)cc1 (configuration not stated) | -3 | 37* | 0 | 22 | 2 | 0 | 6 | 2
O=c1[nH]cnc2c1ncn2[C@H]1CC[C@@H](CO)O1 | 3 | 38* | 23* | -2 | nt | 3 | 7 | 2
COc1ccc(C(=O)Nc2ccc3c(c2)OC[C@H](C)N(C)C[C@H](C)[C@@H](OC)CN(C)C3=O)cc1 | -1 | nt | nt | nt | nt | nt | nt | nt
COc1cccc2c1C(=O)c1c(O)c3c(c(O)c1C2=O)C[C@@](O)(C(C)=O)C[C@@H]3O[C@H]1C[C@H](N)[C@H](O)[C@H](C)O1 | -82 | 107* | 91* | 9 | nt | 4 | 98* | 110*
CC(C)(C)S(=O)N1Cc2cc(C(=O)NCc3ccc4c(c3)OCO4)nc(-c3cccc(-c4cc5ccccc5o4)c3)c2[C@H]1CCO (some centres not stated) | 2 | nt | nt | nt | nt | nt | nt | nt
CC(C)CN(C(=O)CSc1nc2ccccc2c(=O)[nH]1)c1c(N)n(CC(C)C)c(=O)[nH]c1=O | 1 | 25* | -2 | 2 | 0 | -2 | 4 | 2
COc1ccc(S(=O)(=O)Nc2cccc3c2O[C@H](CN(C)S(=O)(=O)c2cn(C)cn2)[C@@H](C)CN([C@@H](C)CO)C3=O)cc1 | -1 | nt | nt | nt | nt | nt | nt | nt
Cc1ccccc1NC(=O)C[C@H]1CC[C@H]2[C@@H](COc3ccc(NC(=O)C4CCC4)cc3C(=O)N2C)O1 | -1 | nt | nt | nt | nt | nt | nt | nt
Cc1ccc(Br)cc1S(=O)(=O)Nc1cccnc1 | -2 | 18* | 36* | 9 | 0 | 11 | 2 | 4
COC(CNC(=O)c1cn(C)c2ccc(S(=O)(=O)N(C)C3CCCCC3)cc2c1=O)OC | 1 | 26* | 1 | 13 | -1 | 3 | 2 | 1
Cc1noc(C)c1NC(=O)Nc1ccc2c(c1)CC(=O)N([C@H](C)CO)C[C@@H](C)[C@@H](CN(C)CC1CCCCC1)O2 | 0 | nt | nt | nt | nt | nt | nt | nt
COc1ccc(NC(=O)COC(=O)CC23CC4CC(CC(C4)C2)C3)c([N+](=O)[O-])c1 | nt | 46* | 4 | -6 | 2 | -5 | 3 | 3
Cc1ccc(C(=O)CC(C(=O)O)n2cncn2)cc1 (configuration not stated) | 2 | 41* | 3 | -10 | -1 | 2 | 5 | 1
C[C@@H]1CCCCO[C@@H](CN(C)Cc2ccccc2)[C@H](C)CN([C@@H](C)CO)C(=O)c2cc(NS(=O)(=O)c3ccc(Cl)cc3)ccc2O1 | 2 | nt | nt | nt | nt | nt | nt | nt
O=C(NNC(=O)c1cccc2ccccc12)c1ccc(Cl)c(Cl)c1 | 0 | 66* | -2 | -3 | -1 | 0 | 2 | 0
Cn1c(CSCCOc2ccccc2)n[nH]c1=S | 45* | -2 | -1 | 1 | -1 | -3 | nt | nt
CN(C)CCNc1ccc(CO)c2sc3ccc(O)cc3c(=O)c12 | -32 | 16* | -12 | -8 | nt | -4 | 12 | 27*
C=CCOc1ccc(CNCC2CCCO2)cc1 (configuration not stated) | -12 | 22* | 39* | 9 | -3 | 13 | 7 | 1
SMILES | CASP6 VEID inh | MBD2 DNA inh | UHRF1 MBD2 ctr | TDP2 absorb | NSD2 HMT inh | LEDGF integ inh | UHRF1 DNA bind | MBD2 DBD conf
COCCNc1ncnc2c1ncn2[C@H]1CN(Cc2ccco2)C[C@@H](CO)O1 | 2 | 24* | 0 | 2 | -3 | -2 | 7 | 2
Cc1ccc2cccc(OCC(=O)Nc3cccc(S(=O)(=O)N4CCCC4)c3)c2n1 | -1 | 17* | 19 | -3 | 1 | -3 | -2 | 2
Cn1cnc([N+](=O)[O-])c1S(=O)(=O)Oc1ccccc1 | 25 | 14* | 7 | 0 | nt | -2 | 3 | 2
CC(=O)C1=C(O)C(=O)N(c2ccc(C(=O)O)cc2)C1c1ccccc1 (configuration not stated) | nt | -4 | 0 | 5 | 0 | -2 | nt | nt
COc1ccc(NC(=S)N2CCC(NC(=O)c3ccc(F)cc3)CC2)cc1 | 0 | -2 | 3 | 4 | 0 | 4 | nt | nt
Cc1cccc(N2C(=O)CC(Sc3nc(C)c4c(n3)CCCC4)C2=O)c1 (configuration not stated) | nt | 14* | 1 | -3 | 4 | 0 | 4 | 5
O=S1(=O)CC(N2CCCC2)CN1 (configuration not stated) | nt | 15* | 15 | 8 | nt | 3 | 10 | 3
O=C(Nc1ccc(Cl)cc1)N[C@H]1CC[C@@H](CCNS(=O)(=O)c2ccccc2F)O[C@@H]1CO | 3 | nt | nt | nt | nt | nt | nt | nt
Cc1ccccc1Nc1nc(N)nc(COC(=O)c2ccco2)n1 | 1 | 2 | -1 | -9 | -2 | 0 | nt | nt
C[C@@H](/C=C/C(=O)OC(C)(C)C)Sc1ccc(C(C)(C)C)cc1 | nt | 18* | -3 | -2 | nt | 3 | 8 | 2
CCN1CCN(CC(O)COCC2COc3ccccc3O2)CC1 (configuration not stated) | -8 | 16* | 16 | 11 | 6 | -1 | 6 | 0
COc1ccc2oc3cc(C)[n+]([O-])c(-c4ccc(Cl)cc4)c3c2c1 | nt | 13* | 19 | 2 | -2 | 1 | 1 | 2
COc1ccc(NC(=O)N(C)C[C@H]2OCCCC[C@@H](C)Oc3ccc(NC(=O)CCCN(C)C)cc3C(=O)N([C@H](C)CO)C[C@@H]2C)cc1 | -2 | nt | nt | nt | nt | nt | nt | nt
Cc1cc2c(=Cc3ccc(N(C)C)cc3)c3ccccc3n2[n+]1C | -4 | 32* | 47* | 6 | 55* | 0 | 60* | 64*
C[C@@H]1CN([C@H](C)CO)C(=O)Cc2cc(NC(=O)C3CC3)ccc2O[C@H]1CN(C)S(=O)(=O)c1ccc(Cl)cc1 | 3 | nt | nt | nt | nt | nt | nt | nt
